Bioassay records (PubChem)
An excerpt weighted towards active compounds, which were near 1.4% of everything screened.
GSTO1 counter – blocks human GSTO1 in RBBP9 counter-screen; 1.1% of 300,000 active; inhibition, % at 5.96 µM; P78417; recombinant GSTO1, activity-based probe fluorescence polarization;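 active = inhibition above the campaign mean inhibition plus 3 SD, cut at about 35% in these data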
Target sequence (P78417 whole entry, looked up): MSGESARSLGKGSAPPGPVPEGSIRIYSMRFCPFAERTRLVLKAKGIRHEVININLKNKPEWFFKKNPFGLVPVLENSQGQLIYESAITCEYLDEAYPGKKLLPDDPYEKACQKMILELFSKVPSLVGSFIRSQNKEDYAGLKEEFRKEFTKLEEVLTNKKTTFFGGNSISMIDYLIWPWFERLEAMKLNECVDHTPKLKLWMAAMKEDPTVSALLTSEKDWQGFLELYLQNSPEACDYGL
DTT redox prof – compounds producing H2O2 with reducing agent – biochemical, NIH compound library profiling, artefact control for MLSCN library redox annotation, primary screen | DTT-dependent redox cycling H2O2, phenol red/HRP absorbance; 100% = 100 µM peroxide control, 0% = buffer | activation, % at 10 µM | 0.03% of 200,000 active | AID 878;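 active = activation of at least 50% relative to the plate's high and low controls in the primary single-dose screen; inactive = activation below 50%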;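 also: compound incubated with DTT at 0.8 mM final as the reducing agent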
SUMO HTRF inh – inhibitors of human SUMOylation (UBC9). HTRF SUMOylation assay, SAE1/SAE2 + UBC9, in vitro. inhibition, % at 35 µM. 0.36% of 290,000 active. AID 2006; in the data active = inhibition above about 50%, passing the limit was not always enough; inconclusive = no clear call, values can overlap the other calls
Target sequence (P63279 whole entry, looked up): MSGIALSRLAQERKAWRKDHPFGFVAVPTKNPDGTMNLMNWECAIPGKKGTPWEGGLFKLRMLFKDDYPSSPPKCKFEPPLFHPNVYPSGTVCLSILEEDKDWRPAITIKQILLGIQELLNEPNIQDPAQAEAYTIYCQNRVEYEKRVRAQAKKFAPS
HKDC1 inhibitor – HKDC1 (human) hexokinase inhibition | Q2TB90 | recombinant HKDC1, G6PDH/diaphorase resazurin coupled fluorescence | inhibition, % at 20 µM | 0.16% of 340,000 active | AID 493160;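 active = inhibition above about 35% when tested at 20 µM, limit read from the data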
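Test system: Recombinant HKDC1 (HK5) hexokinase enzyme, produced in-house | Input: HKDC1 at 5 µg/mL | Buffer or medium: Tris pH 8.0 buffer with MgCl2, Tween-20, BSA, BME | Schedule: 90 min reaction incubation at room temperature, dark | Technique: Resazurin-to-resorufin fluorescence via G6PDH and diaphorase coupling, 525/613 nm | Controls: DMSO wells with and without enzyme mix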
Apaf-1 inh – inhibitors of human Apaf-1 apoptosome; O14727; reconstituted apoptosome caspase-3 activity, DEVD-Rh110 fluorescence; inhibition, % at 20 µM; 0.71% of 330,000 active; active = inhibition of at least 40% at 20 µM
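Material: reconstituted apoptosome with Apaf-1, cytochrome c, caspase-9, procaspase-3, dATP. Technique: Rh110 fluorescence intensity. Buffer or medium: pH 7.5 Hepes buffer with CHAPS, BSA, DTT. Times: 30 min plus 50 min, RT.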
GSTO1 confirm – confirmation of human GSTO1 inhibitors | shares compounds with GSTO1 counter | inhibition, % at 5.96 µM | recombinant GSTO1, probe fluorescence polarization | 54% of 2,400 active;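 active = inhibition above the primary screen's cutoff, its mean inhibition plus 3 SD, cut at about 35% in these data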;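 also: loss of polarization as inhibitors block binding of rhodamine sulfonate ester activity probe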
Apaf-1 inh conf2 – Apaf-1 inhibition, single-dose confirmed; AID 504614; reconstituted apoptosome, caspase-3 DEVD-Rh110 fluorescence; inhibition, % at 20 µM; 25% of 1,800 active; shares compounds with Apaf-1 inh;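 active = mean inhibition of at least 40% at 20 µM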
Rh110 interf inh – counter-screen for Apaf-1 inhibitors: fluorescence interference; shares compounds with Apaf-1 inh; Rh110 fluorescence interference, quenched caspase reaction; activation (fluorescence interference), % at 20 µM; 1,800 tested, under 10 active; AID 504615;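 active = signal rise of 40% or more at 20 µM, treated as a fluorescence artifact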
Apaf1 inh interf – counter-screen for Apaf-1 inhibitors: fluorescence interference, dose response; shares compounds with Apaf-1 inh; fluorescence interference counterscreen, Apaf-1 assay format; IC50, µM; 460 tested, under 10 active; AID 588538; call rule not given here
HKDC1 act conf – confirmation of human HKDC1 activators; AID 504708; shares compounds with HKDC1 inhibitor; inhibition, % at 20 µM; recombinant HKDC1, G6PDH/diaphorase resazurin fluorescence; stronger effect = lower value; 14% of 740 active;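 active = inhibition at or below a set negative limit, negative inhibition meaning the enzyme was activated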
Each line names hits and unclear results; the compound was inactive in the other large screens (follow-up assays come after a bar, where shown).

CC(C)C(NC(=O)CCNC(=O)c1ccc([N+](=O)[O-])cc1)c1nc2ccccc2[nH]1 (configuration not stated)	none (no result: GSTO1 counter, DTT redox prof, SUMO HTRF inh)
CC(C(=O)O)N1C(=O)/C(=C/C=C/c2ccco2)SC1=S (configuration not stated)	GSTO1 counter 64, SUMO HTRF inh 84, HKDC1 inhibitor 56, Apaf-1 inh 47 | GSTO1 confirm inactive | HKDC1 act conf inactive
Cc1ccc(S(=O)(=O)/N=C2\C=C(Nc3cccc(C(=O)O)c3)C(=O)c3ccccc32)cc1	GSTO1 counter 90, SUMO HTRF inh inconclusive, HKDC1 inhibitor 45, Apaf-1 inh 94 (no result: DTT redox prof) | GSTO1 confirm 85 | Apaf-1 inh conf2 98 | Rh110 interf inh inactive | Apaf1 inh interf inactive | HKDC1 act conf inactive
COCCN(C(=O)COC(=O)C(c1ccccc1)c1ccccc1)c1c(N)n(Cc2ccccc2)c(=O)[nH]c1=O	none (no result: DTT redox prof, SUMO HTRF inh)
COC(=O)CCC(=O)OC1(C)C(=O)C2=CN(c3ccccc3)C(c3ccc(OC)cc3)=CC2=C(Br)C1=O (configuration not stated)	GSTO1 counter 45, HKDC1 inhibitor 38 (no result: DTT redox prof, SUMO HTRF inh) | GSTO1 confirm inactive | HKDC1 act conf inactive
O=C1C(Cl)=C(NC(=O)c2ccccc2)C(=O)C(Cl)=C1NC(=O)c1ccccc1	GSTO1 counter 79, SUMO HTRF inh 51, HKDC1 inhibitor 43, Apaf-1 inh 56 (no result: DTT redox prof) | GSTO1 confirm inactive | HKDC1 act conf inactive
CCCn1nc(NS(=O)(=O)c2cccc3nonc23)c2cc3ccccc3nc21	none (no result: DTT redox prof)
CCc1ccc(S(=O)(=O)Nc2ccc(O)c3ccccc23)cc1	GSTO1 counter 53, HKDC1 inhibitor 44 (no result: DTT redox prof) | GSTO1 confirm inactive | HKDC1 act conf inactive
O=S(=O)(Nc1ccc(O)c2ccccc12)c1ccc(F)cc1	GSTO1 counter 64, HKDC1 inhibitor 43 (no result: DTT redox prof, SUMO HTRF inh) | GSTO1 confirm inactive | HKDC1 act conf inactive
CCCCN(C(=O)c1ccc(Cl)c(S(=O)(=O)N2CCOCC2)c1)c1c(N)n(CCC)c(=O)[nH]c1=O	none (no result: DTT redox prof)
O=C(NC1=C(NC2CCS(=O)(=O)C2)C(=O)c2ccccc2C1=O)c1ccccc1 (configuration not stated)	GSTO1 counter 81, HKDC1 inhibitor 53, Apaf-1 inh 88 | GSTO1 confirm 71 | Apaf-1 inh conf2 92 | Rh110 interf inh inactive | Apaf1 inh interf inactive | HKDC1 act conf inactive
O=C1C(SCCO)=C(SCCO)C(=O)c2ccccc21	GSTO1 counter 87, HKDC1 inhibitor 72, Apaf-1 inh 97 (no result: DTT redox prof, SUMO HTRF inh) | GSTO1 confirm 84 | Apaf-1 inh conf2 96 | Rh110 interf inh inactive | Apaf1 inh interf inactive | HKDC1 act conf inactive
COC(=O)CN1C(=O)[C@H]2[C@@H](c3ccc(C)o3)N3C(=O)CN(CC4CC4)C(=O)[C@@]3(C)[C@H]2C1=O	none (no result: DTT redox prof)
Cc1c(NC(=O)c2ccc(S(=O)(=O)Nc3ccccc3F)cc2)c(=O)n(-c2ccccc2)n1C	none (no result: GSTO1 counter, DTT redox prof, SUMO HTRF inh)
O=C(CCN1C(=O)/C(=C\c2cccs2)SC1=S)Nc1ccc(C(=O)O)cc1	none (no result: DTT redox prof)
Cc1ccc(S(=O)(=O)/N=C2\C=C(Nc3cccc(C(=O)O)c3)C(=O)c3ccccc32)c(C)c1	GSTO1 counter 93, SUMO HTRF inh inconclusive, HKDC1 inhibitor 39, Apaf-1 inh 90 (no result: DTT redox prof) | GSTO1 confirm 91 | Apaf-1 inh conf2 85 | Rh110 interf inh inactive | HKDC1 act conf inactive
Cc1[nH]c2ccccc2c1CC#N	none (no result: DTT redox prof)
CC(=O)N(C1=C(Cl)C(=O)c2ccccc2C1=O)C1CCCCC1	GSTO1 counter 56, SUMO HTRF inh 71, HKDC1 inhibitor 58, Apaf-1 inh 85 (no result: DTT redox prof) | GSTO1 confirm 73 | Apaf-1 inh conf2 90 | Rh110 interf inh inactive | Apaf1 inh interf inactive | HKDC1 act conf inactive
N#Cc1c2nc3ccccc3nc2n2cc(NC(=O)c3ccc(F)cc3)ccc12	none (no result: GSTO1 counter, SUMO HTRF inh, Apaf-1 inh)
COC(=O)CCC(=O)OC1(C)C(=O)C2=CN(CC3CC3)C(c3ccc(OC)cc3)=CC2=C(Br)C1=O (configuration not stated)	GSTO1 counter 51, HKDC1 inhibitor 37, Apaf-1 inh 66 (no result: DTT redox prof) | GSTO1 confirm 36 | Apaf-1 inh conf2 64 | Rh110 interf inh inactive | Apaf1 inh interf inactive | HKDC1 act conf inactive
COc1cc(C(=O)NC(C)c2cc(C)ccc2C)ccc1OCC(=O)N1CCOCC1 (configuration not stated)	none (no result: GSTO1 counter, DTT redox prof, SUMO HTRF inh)
CCN1C(Nc2ccccc2)=NC[C@@H]1Cc1ccccc1	none (no result: DTT redox prof)
O=C(CSc1n[nH]c(=O)[nH]c1=O)Nc1ccc2c(c1)C(=O)c1ccccc1C2=O	GSTO1 counter 61, SUMO HTRF inh 88, HKDC1 inhibitor 52 (no result: DTT redox prof) | GSTO1 confirm 78 | HKDC1 act conf inactive
CN1C(=O)NC(c2cccc(F)c2)C2=C1CC(C)(C)CC2=O (configuration not stated)	none (no result: DTT redox prof)
Cc1cc2c(N)cccc2nn1	GSTO1 counter 65, HKDC1 inhibitor 35, Apaf-1 inh 97 | GSTO1 confirm 110 | Apaf-1 inh conf2 inactive | Rh110 interf inh inactive | HKDC1 act conf inactive
O=C(CN1CCN(c2cccc(Cl)c2)CC1)N1CCCC1	none
COC(=O)CCC(=O)OC1(C)C(=O)C2=CN(Cc3ccccc3)C(c3ccc(OC)cc3)=CC2=C(Br)C1=O (configuration not stated)	GSTO1 counter 50, HKDC1 inhibitor 43 (no result: DTT redox prof, SUMO HTRF inh) | GSTO1 confirm inactive | HKDC1 act conf inactive
Oc1ccc(Br)cc1CNc1cccc2cccnc12	GSTO1 counter 46, HKDC1 inhibitor 40, Apaf-1 inh 90 (no result: DTT redox prof) | GSTO1 confirm inactive | Apaf-1 inh conf2 48 | Rh110 interf inh inactive | Apaf1 inh interf inactive | HKDC1 act conf inactive
O=C(O)CCNc1cc(N2CCN(C(=O)c3ccco3)CC2)c2noc3c2c1C(=O)c1ccccc1-3	GSTO1 counter 63, HKDC1 inhibitor 39, Apaf-1 inh 81 (no result: DTT redox prof) | GSTO1 confirm 75 | Apaf-1 inh conf2 73 | Rh110 interf inh inactive | Apaf1 inh interf 13 | HKDC1 act conf inactive
CNCc1ccccc1Sc1cc(O)ccc1O	GSTO1 counter 89, HKDC1 inhibitor 64 | GSTO1 confirm 55 | HKDC1 act conf inactive
CCC1CCc2sc(C(=O)N(C)CC(=O)Nc3ccc(N4CCOCC4)cc3)cc2C1 (configuration not stated)	none (no result: DTT redox prof, SUMO HTRF inh)
